{"data": "Assay results of several laboratories", "target": "Mitogen-activated protein kinase 7 (MAPK7, Homo sapiens, UniProt Q13164)", "note": "Lines come from different studies, so protocols differ."}
{"SMILES": "C[C@]1(O)CCCN(c2nc(Nc3ccc(S(=O)(=O)N[C@H]4CC[C@H](CN5CCN(c6ccc(C7CCC(=O)NC7=O)cc6F)CC5)CC4)cc3Cl)ncc2C(F)(F)F)C1 (some centres unmarked)", "test": "binding, competition with immobilised ligand", "setting": "1 µM", "endpoint": "remaining binding", "value": "18%"}
{"SMILES": "CCCCC(=O)Nc1ccc(-c2ccc3ncn(CCC)c(=O)c3c2)cn1", "test": "binding, competition with immobilised ligand", "setting": "0.5 µM", "endpoint": "remaining binding", "value": "82%"}
{"SMILES": "COc1ccc2[nH]c3c4[nH]c5ccc(OC)cc5c4c4c(c3c2c1)C(=O)NC4=O", "test": "binding", "setting": "1 µM", "endpoint": "remaining binding", "value": "69%"}
{"SMILES": "C[C@]1(O)CCCN(c2nc(Nc3ccc(S(=O)(=O)N[C@H]4CC[C@H](CN5CCN(c6ccc(C7CCC(=O)NC7=O)cc6F)CC5)CC4)cc3F)ncc2C(F)(F)F)C1 (some centres unmarked)", "test": "binding, competition with immobilised ligand", "setting": "1 µM", "endpoint": "remaining binding", "value": "37%"}
{"SMILES": "CO[C@@H]1[C@H](N(C)C(=O)c2ccccc2)C[C@H]2O[C@]1(C)n1c3ccccc3c3c4c(c5c6ccccc6n2c5c31)C(=O)NC4", "test": "enzyme activity, inhibitor", "setting": "1 µM", "endpoint": "inhibition", "value": "0%"}
{"SMILES": "Cc1cc(O)c(-c2ccc([C@@H](C)CN(C)C)cc2)c2c1[nH]c(=O)c1sccc12", "test": "enzyme activity, inhibitor", "setting": "0.1 µM", "endpoint": "inhibition", "value": "-0.313%"}
{"SMILES": "CC#CC(=O)N1CCC[C@H]1c1nc(-c2ccc(C(=O)Nc3ccccn3)cc2)c2c(N)nccn12", "test": "enzyme activity, inhibitor", "setting": "1 µM", "endpoint": "inhibition", "value": "0%"}
{"SMILES": "C[C@H]1CC[C@H](n2c3cnccc3c3cnc(Nc4ccc5c(n4)CCN(C(=O)CO)C5)nc32)CC1", "test": "cell-free assay", "setting": "1 µM", "endpoint": "remaining signal", "value": "92%"}
